In one series the test system is Agrostis stolonifera. The series can be described thus: Phytotoxicity against Agrostis stolonifera seeds assessed as inhibition of germination of seeds at 1 mg/mL after 7 days. In kind it is organism-based. Particulars: in vivo, 168 h. The method, boiled down:
(§1)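 Seeds (5 mg lettuce or 10 mg bentgrass) were placed on filter paper in 24-well plates with 250 μL of test solution per well (acetone 3% final). Solvent-only wells served as controls. Plates were sealed and kept at 26 °C under continuous light for 7 days. Germination was rated visually on a 0−5 scale against untreated controls (0 = no effect, 5 = no growth/germination), with experiments in duplicate.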

The subject of series [1] is Colletotrichum fragariae. In words: Antifungal activity against Colletotrichum fragariae assessed as growth inhibition at 0.3 to 30 uM by Ninety-Six Well microbioassay. In kind it is functional, organism-based. The method, boiled down: (§2)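 Fungi (the Colletotrichum isolates came from strawberry anthracnose lesions) were grown on PDA at 24 ± 2 °C under a 12 h photoperiod. They were tested in 96-well microtiter dose-response format at final concentrations of 0.3, 3.0 and 30.0 μM, in duplicate. Growth was read as absorbance at 620 nm at 0, 24, 48 and 72 h, with solvent controls.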

Series [2] deals with Colletotrichum acutatum. The series can be described thus: Antifungal activity against Colletotrichum acutatum assessed as growth inhibition at 0.3 to 30 uM by Ninety-Six Well microbioassay. In kind it is functional, organism-based. In short, it runs like this:
as §2

The test system of series [3] is Colletotrichum gloeosporioides. In words: Antifungal activity against Colletotrichum gloeosporioides assessed as growth inhibition at 0.3 to 30 uM by Ninety-Six Well microbioassay. In kind it is functional, organism-based. In short, it runs like this: as §2
In series [4] the test system is Colletotrichum fragariae. In words: Antifungal activity against Colletotrichum fragariae assessed as growth inhibition at 10 ug/spot by […]. Format: functional.
Series [5] has as its system Colletotrichum acutatum. In words: Antifungal activity against Colletotrichum acutatum assessed as growth inhibition at 10 ug/spot by […]. Format: functional.
The test system of series [6] is Colletotrichum gloeosporioides. In words: Antifungal activity against Colletotrichum gloeosporioides assessed as growth inhibition at 10 ug/spot by […]. Format: functional.
The next series relates to Lactuca sativa. In words: Phytotoxicity against […] dicot Lactuca sativa (lettuce) seeds assessed as inhibition of germination of seeds at 1 mg/mL after 7 days. In kind it is organism-based. Particulars: in vivo, 168 h. The method, boiled down: as §1
For the next series, the system named is Lemna aequinoctialis. The series can be described thus: Inhibition of growth of Lemna paucicostata.

Molecules are shown by their SMILES. The source made the active and inactive calls. No cut-off for these calls is given here.

Turning to `C/C=C\C#C/C=C1/C=CC(=O)O1` [(4Z,8Z)-MATRICARIA LACTONE], the Activity result in the series on Agrostis stolonifera and with Lactuca sativa was “Toxic” throughout. In addition, the outcome (with Colletotrichum fragariae [1]; in the series on Colletotrichum acutatum [2]; in [3]) was Active. Further, the figures for the “diameter of the inhibition zone (DIZ)” value (with Colletotrichum fragariae [4]; in the series on Colletotrichum acutatum [5]; in [6]) were 2.65 mm, 0.7 mm and 0.98 mm, respectively. Besides, in the series on Lemna aequinoctialis, the half-inhibitory concentration (IC50) was found to be 220 µM.
Consider `C/C=C\C#CC#C/C=C\C(=O)OC` [(2Z,8Z)-MATRICARIA ACID METHYL ESTER], for which the Activity entry in the series with Agrostis stolonifera and in the series on Lactuca sativa was “Toxic” each time.
Take `CCCC#C/C=C1/C=CC(=O)O1` [(4Z)-LACHNOPHYLLUM LACTONE]: the Activity result with Agrostis stolonifera and in the series with Lactuca sativa was “Toxic” each time. Also, the result (with Colletotrichum fragariae [1]; in the series on Colletotrichum acutatum [2]; in series [3]) was Active. In addition, the “diameter of the inhibition zone (DIZ)” value in the series on Colletotrichum fragariae [4] is on record as 0.3 mm; in the series with Colletotrichum acutatum [5], 0.75 mm; in series [6], 0.58 mm. Further, the IC50 with Lemna aequinoctialis amounted to 104 µM.

For orientation: IC50 means the concentration needed to halve the response being measured. Lower therefore signals inhibition by little substance.

The record behind these values is ChEMBL document CHEMBL3046935, “Bioassay-directed isolation and identification of phytotoxic and fungitoxic acetylenes from Conyza canadensis” (J Agric Food Chem, 2012).
